In ChEMBL document CHEMBL4229344 (Eur J Med Chem, 2018) one finds Activity, GI50 and inhibition in vivo data, which are given here for one molecule.

For assay [1], the target named is Serine/threonine-protein kinase PLK1 (Homo sapiens) (UniProt P53350). Briefly: Binding affinity to wild-type human partial length PLK1 (A33 to F325 residues) expressed in mammalian expression system assessed as residual binding level at 1 uM by Kinomescan method relative to control.
In assay [2] the target is Cyclin-dependent kinase 2 (Homo sapiens) (UniProt P24941). As to the kind of experiment: Binding affinity to wild-type human full length CDK2 (M1 to L298 residues) expressed in bacterial expression system assessed as residual binding level at 1 uM by Kinomescan method relative to control. The procedure, abridged:
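Single-concentration (1 μM) competition-binding screen run by KINOMEscan against a panel of 468 purified kinases and mutants. The read-out is the relative binding activity of the test compound to each kinase.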

Assay [3] deals with Serine/threonine-protein kinase DCLK1 (Homo sapiens) (UniProt O15075). As to the kind of experiment: Binding affinity to wild-type human partial length DCAMKL1 (L270 to A662 residues) expressed in mammalian expression system assessed as residual binding level at 1 uM by Kinomescan method relative to control. The procedure, abridged:
(§1)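 Kinome-wide competition binding screen against a panel of 468 purified kinases/mutants, with the test compound at a single concentration of 1 μM. Read-out is the relative binding activity of each kinase in the presence of compound.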

Assay [4] addresses Dual specificity protein kinase CLK3 (Homo sapiens) (UniProt P49761). As to the kind of experiment: Binding affinity to wild-type human full length CLK3 (M1 to R490 residues) expressed in bacterial expression system assessed as residual binding level at 1 uM by Kinomescan method relative to control. In a few lines: (§2)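 KINOMEscan competition binding against 468 purified kinases/mutants, test compound at 1 µM; residual binding relative to control.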

Assay [5] concerns the target Tyrosine-protein kinase Fes/Fps (Homo sapiens) (UniProt P07332). As to the kind of experiment: Binding affinity to wild-type human partial length FES (I527 to R822 residues) expressed in bacterial expression system assessed as residual binding level at 1 uM by Kinomescan method relative to control.
Assay [6] concerns the target Serine/threonine-protein kinase PLK4 (Homo sapiens) (UniProt O00444). As to the kind of experiment: Binding affinity to wild-type human partial length PLK4 (M1 to S273 residues) expressed in mammalian expression system assessed as residual binding level at 1 uM by Kinomescan method relative to control.
Assay [7] deals with RAC-beta serine/threonine-protein kinase (Homo sapiens) (UniProt P31751). Briefly: Binding affinity to wild-type human partial length AKT2 expressed in bacterial expression system assessed as residual binding level at 1 uM by Kinomescan method relative to control. The procedure, abridged:
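Single-concentration KINOMEscan (DiscoverX) binding screen at 1 μM against a panel of 468 purified kinases and mutants. The read-out is binding relative to control.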

Assay [8] deals with Serine/threonine-protein kinase Chk2 (Homo sapiens) (UniProt O96017). Briefly: Binding affinity to wild-type human partial length CHEK2 (S253 to E574 residues) expressed in bacterial expression system assessed as residual binding level at 1 uM by Kinomescan method relative to control.
Assay [9] deals with RAF proto-oncogene serine/threonine-protein kinase (Homo sapiens) (UniProt P04049). As to the kind of experiment: Binding affinity to wild-type human partial length RAF1 (I330 to T640 residues) expressed in bacterial expression system assessed as residual binding level at 1 uM by Kinomescan method relative to control.
RAF proto-oncogene serine/threonine-protein kinase (Homo sapiens), sequence (P04049 whole entry, the tested form may be a part): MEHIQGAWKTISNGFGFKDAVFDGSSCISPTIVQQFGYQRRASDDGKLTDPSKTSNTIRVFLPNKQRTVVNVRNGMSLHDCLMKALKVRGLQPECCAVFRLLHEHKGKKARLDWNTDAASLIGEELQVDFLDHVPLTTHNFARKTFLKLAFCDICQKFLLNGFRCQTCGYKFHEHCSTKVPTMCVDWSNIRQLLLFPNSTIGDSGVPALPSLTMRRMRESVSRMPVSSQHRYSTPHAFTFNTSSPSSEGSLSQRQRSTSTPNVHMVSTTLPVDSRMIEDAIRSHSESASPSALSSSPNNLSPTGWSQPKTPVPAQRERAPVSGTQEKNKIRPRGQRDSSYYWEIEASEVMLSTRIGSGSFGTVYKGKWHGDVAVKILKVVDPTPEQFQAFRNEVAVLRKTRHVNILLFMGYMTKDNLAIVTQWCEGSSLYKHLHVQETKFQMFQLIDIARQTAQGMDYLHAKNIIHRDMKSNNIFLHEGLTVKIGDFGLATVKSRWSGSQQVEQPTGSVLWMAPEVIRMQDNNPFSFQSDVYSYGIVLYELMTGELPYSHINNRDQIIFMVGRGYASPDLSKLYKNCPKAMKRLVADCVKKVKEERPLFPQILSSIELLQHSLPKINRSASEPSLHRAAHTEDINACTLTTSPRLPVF
Assay [10] concerns EOL1. As to the kind of experiment: Antiproliferative activity against human EOL-1 cells after 72 hrs by CellTiter-Glo or CCK-8 assay. The format is functional. The conditions noted are these: EOL1, 72 h. In a few lines: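 Cells in RPMI 1640 with 10% FBS at 37 °C, 5% CO2, seeded at 1–3 × 10^4 cells/mL with serial compound dilutions for 72 h. Viability read by CellTiter-Glo luminescence or CCK-8 absorbance (450/655 nm), normalized to DMSO control.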
On the technique in general: ATP-based viability assays read luminescence as a measure of living cells.

The target in assay [11] is Mitogen-activated protein kinase 15 (Homo sapiens) (UniProt Q8TD08). Briefly: Binding affinity to wild-type human partial length ERK8 (M1 to P437 residues) expressed in bacterial expression system assessed as residual binding level at 1 uM by Kinomescan method relative to control.
Mitogen-activated protein kinase 15 (Homo sapiens), sequence (Q8TD08 whole entry, the tested form may be a part): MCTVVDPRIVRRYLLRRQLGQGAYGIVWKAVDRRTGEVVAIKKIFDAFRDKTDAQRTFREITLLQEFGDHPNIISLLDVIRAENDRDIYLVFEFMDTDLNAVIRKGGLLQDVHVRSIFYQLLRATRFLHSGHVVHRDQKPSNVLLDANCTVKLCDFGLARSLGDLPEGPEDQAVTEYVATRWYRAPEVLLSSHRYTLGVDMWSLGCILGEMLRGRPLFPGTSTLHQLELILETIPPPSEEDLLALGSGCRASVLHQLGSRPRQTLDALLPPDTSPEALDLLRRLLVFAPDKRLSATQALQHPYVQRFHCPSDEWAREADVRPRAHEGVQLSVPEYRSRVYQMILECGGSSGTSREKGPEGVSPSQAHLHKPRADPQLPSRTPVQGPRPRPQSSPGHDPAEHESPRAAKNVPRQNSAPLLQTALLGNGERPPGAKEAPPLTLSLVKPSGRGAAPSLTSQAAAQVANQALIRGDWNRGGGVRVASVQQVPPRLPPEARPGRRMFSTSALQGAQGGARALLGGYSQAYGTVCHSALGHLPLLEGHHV
For assay [12], the target named is Death-associated protein kinase 1 (Homo sapiens) (UniProt P53355). As to the kind of experiment: Binding affinity to wild-type human partial length DAPK1 (M1 to F296 residues) expressed in bacterial expression system assessed as residual binding level at 1 uM by Kinomescan method relative to control.
Assay [13] deals with Cyclin-dependent kinase 5 (Homo sapiens) (UniProt Q00535). As to the kind of experiment: Binding affinity to wild-type human full length CDK5 (M1 to P292 residues) expressed in bacterial expression system assessed as residual binding level at 1 uM by Kinomescan method relative to control. The procedure, abridged: as §2
Cyclin-dependent kinase 5 (Homo sapiens), sequence (Q00535 whole entry, looked up, the tested form may be a part): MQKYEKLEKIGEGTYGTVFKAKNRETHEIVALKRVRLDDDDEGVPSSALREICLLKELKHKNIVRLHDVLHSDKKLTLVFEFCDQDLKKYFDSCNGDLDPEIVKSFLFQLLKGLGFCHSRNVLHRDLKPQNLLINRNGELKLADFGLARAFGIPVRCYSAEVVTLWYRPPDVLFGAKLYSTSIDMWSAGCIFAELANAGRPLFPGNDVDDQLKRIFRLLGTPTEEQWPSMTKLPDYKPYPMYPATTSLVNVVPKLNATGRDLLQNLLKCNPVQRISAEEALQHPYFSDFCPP
Assay [14] addresses Serine/threonine-protein kinase MRCK alpha (Homo sapiens) (UniProt Q5VT25). As to the kind of experiment: Binding affinity to wild-type human partial length MRCKA (L57 to V418 residues) expressed in bacterial expression system assessed as residual binding level at 1 uM by Kinomescan method relative to control. In a few lines: as §1
Assay [15] concerns the target Ephrin type-A receptor 8 (Homo sapiens) (UniProt P29322). As to the kind of experiment: Binding affinity to wild-type human partial length EPHA8 (Q608 to C920 residues) expressed in bacterial expression system assessed as residual binding level at 1 uM by Kinomescan method relative to control. The procedure, abridged: as §1
Assay [16] has as its target Serine/threonine-protein kinase 17A (Homo sapiens) (UniProt Q9UEE5). As to the kind of experiment: Binding affinity to wild-type human partial length DRAK1 (R32 to E363 residues) expressed in bacterial expression system assessed as residual binding level at 1 uM by Kinomescan method relative to control.
Assay [17] has as its system Phosphatidylinositol 4,5-bisphosphate 3-kinase catalytic subunit alpha isoform (Homo sapiens), P42336 [I800L]. As to the kind of experiment: Binding affinity to human partial length PIK3CA I800L mutant (R108 to N1068 residues) expressed in mammalian expression system assessed as residual binding level at 1 uM by Kinomescan method relative to control. In a few lines: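 Kinome-wide single-concentration binding screen (KINOMEscan) at 1 μM against a panel of 468 purified kinases and mutants. Read-out is relative binding of each kinase compared with control. Selectivity across the panel was summarised as an S(10) score.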

Assay [18] has as its target Serine/threonine-protein kinase MARK1 (Homo sapiens) (UniProt Q9P0L2). Briefly: Binding affinity to wild-type human partial length MARK1 (Q30 to T341 residues) expressed in bacterial expression system assessed as residual binding level at 1 uM by Kinomescan method relative to control.
Assay [19] concerns the target Dual specificity tyrosine-phosphorylation-regulated kinase 1B (Homo sapiens) (UniProt Q9Y463). As to the kind of experiment: Binding affinity to wild-type human full length DYRK1B (M1 to S629 residues) expressed in bacterial expression system assessed as residual binding level at 1 uM by Kinomescan method relative to control. In a few lines:
as §2

For assay [20], the system named is EOL1. As to the kind of experiment: Antitumor activity against human EOL-1 cells xenografted in nu/nu mouse assessed as tumor growth inhibition at 50 mg/kg/day, ip. The note with it: read-out: TGI. The format is functional. The procedure, abridged: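 Female nu/nu mice (6 weeks) given subcutaneous right-flank injection of 5 million EOL-1 cells in PBS/Matrigel 1:1. At 200–400 mm3 tumors, randomized to groups of 6 and dosed daily i.p. for 14 days at 25, 50 or 100 mg/kg/d in 0.5% methylcellulose/0.4% Tween80. Tumor volume = W²×L/2, measured daily.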
Background: In xenograft studies the graft and the host belong to different species.

Dual specificity protein kinase CLK3 (Homo sapiens), sequence (P49761 whole entry, looked up, the tested form may be a part): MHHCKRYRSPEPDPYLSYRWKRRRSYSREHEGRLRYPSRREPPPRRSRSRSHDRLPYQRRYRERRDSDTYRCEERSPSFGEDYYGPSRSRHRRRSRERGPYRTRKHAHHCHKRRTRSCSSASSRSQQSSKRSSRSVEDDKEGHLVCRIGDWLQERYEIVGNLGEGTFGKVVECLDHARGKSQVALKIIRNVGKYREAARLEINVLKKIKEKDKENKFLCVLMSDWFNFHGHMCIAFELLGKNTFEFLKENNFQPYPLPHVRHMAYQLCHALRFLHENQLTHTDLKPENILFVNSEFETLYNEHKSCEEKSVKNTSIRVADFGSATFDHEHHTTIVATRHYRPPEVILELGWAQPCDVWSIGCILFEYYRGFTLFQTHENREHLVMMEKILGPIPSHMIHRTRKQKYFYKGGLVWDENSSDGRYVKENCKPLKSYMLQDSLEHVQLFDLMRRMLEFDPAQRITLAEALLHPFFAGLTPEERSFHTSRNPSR
RAC-beta serine/threonine-protein kinase (Homo sapiens), sequence (P31751 whole entry): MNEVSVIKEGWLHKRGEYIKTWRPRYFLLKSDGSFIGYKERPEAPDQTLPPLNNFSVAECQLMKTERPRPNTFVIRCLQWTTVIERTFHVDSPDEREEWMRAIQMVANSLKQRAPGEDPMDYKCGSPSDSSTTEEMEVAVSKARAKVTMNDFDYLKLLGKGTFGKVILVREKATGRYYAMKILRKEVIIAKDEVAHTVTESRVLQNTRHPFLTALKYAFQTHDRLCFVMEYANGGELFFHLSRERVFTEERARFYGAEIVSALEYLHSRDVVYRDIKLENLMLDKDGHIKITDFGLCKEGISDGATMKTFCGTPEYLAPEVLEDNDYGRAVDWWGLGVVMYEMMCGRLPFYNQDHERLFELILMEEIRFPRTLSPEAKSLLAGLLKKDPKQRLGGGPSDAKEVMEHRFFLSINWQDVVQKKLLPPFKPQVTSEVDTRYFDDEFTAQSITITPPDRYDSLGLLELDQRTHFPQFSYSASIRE
Phosphatidylinositol 4,5-bisphosphate 3-kinase catalytic subunit alpha isoform (Homo sapiens), P42336 [I800L], sequence (P42336 whole entry I800L, the tested form may be a part, canonical isoform): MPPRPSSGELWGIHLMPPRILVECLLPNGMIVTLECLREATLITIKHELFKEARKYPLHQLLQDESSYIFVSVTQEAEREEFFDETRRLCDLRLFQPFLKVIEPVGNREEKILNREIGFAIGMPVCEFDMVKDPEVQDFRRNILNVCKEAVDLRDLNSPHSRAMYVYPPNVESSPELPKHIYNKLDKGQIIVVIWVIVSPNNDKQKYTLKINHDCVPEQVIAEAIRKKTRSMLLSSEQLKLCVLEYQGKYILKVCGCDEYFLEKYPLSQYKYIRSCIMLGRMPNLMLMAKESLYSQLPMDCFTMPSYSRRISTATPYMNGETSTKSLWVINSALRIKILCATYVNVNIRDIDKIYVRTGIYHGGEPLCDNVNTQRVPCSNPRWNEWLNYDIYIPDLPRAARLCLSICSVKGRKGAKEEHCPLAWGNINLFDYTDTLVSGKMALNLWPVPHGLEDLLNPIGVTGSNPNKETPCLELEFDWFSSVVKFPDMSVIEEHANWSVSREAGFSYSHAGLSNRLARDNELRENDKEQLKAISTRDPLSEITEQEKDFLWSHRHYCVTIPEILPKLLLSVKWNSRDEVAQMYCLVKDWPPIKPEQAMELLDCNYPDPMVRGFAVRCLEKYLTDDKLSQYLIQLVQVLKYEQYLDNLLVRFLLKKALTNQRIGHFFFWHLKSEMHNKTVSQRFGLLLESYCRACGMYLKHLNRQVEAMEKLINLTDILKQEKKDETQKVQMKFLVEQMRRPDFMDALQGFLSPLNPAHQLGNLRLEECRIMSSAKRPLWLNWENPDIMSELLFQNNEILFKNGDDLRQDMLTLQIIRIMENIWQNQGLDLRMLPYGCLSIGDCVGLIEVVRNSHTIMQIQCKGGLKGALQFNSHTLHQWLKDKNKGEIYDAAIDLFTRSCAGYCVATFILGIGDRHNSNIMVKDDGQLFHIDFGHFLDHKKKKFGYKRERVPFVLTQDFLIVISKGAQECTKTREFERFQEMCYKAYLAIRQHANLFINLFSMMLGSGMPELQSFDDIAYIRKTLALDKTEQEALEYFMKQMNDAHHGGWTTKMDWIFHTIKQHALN
Serine/threonine-protein kinase 17A (Homo sapiens), sequence (Q9UEE5 whole entry, the tested form may be a part, canonical isoform): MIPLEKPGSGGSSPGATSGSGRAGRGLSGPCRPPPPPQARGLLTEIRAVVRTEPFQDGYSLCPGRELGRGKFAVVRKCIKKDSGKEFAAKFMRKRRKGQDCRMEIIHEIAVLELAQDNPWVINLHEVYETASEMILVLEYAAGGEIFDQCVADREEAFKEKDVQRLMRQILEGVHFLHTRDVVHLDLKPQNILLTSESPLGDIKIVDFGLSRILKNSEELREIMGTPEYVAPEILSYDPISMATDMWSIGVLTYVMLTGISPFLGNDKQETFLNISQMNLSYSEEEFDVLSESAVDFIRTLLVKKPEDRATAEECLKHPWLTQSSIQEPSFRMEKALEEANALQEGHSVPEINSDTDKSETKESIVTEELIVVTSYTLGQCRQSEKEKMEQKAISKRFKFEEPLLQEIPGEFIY
Serine/threonine-protein kinase PLK1 (Homo sapiens), sequence (P53350 whole entry, the tested form may be a part): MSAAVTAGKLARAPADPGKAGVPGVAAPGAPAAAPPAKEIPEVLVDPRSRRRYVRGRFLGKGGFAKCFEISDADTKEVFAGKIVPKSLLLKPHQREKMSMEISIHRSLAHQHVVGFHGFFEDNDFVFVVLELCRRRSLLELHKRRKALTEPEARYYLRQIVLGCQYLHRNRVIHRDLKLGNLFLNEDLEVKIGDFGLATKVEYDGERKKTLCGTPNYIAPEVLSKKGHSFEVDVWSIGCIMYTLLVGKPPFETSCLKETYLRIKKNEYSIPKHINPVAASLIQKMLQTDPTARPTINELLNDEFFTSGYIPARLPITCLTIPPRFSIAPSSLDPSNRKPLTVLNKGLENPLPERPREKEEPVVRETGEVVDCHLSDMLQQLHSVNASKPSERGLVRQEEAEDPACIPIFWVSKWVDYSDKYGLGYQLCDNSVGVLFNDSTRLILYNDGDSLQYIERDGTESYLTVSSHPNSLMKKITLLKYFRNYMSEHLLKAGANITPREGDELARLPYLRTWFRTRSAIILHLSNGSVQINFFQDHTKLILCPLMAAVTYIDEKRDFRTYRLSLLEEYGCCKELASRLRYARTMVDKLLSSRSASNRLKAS

`Cc1ccc(NC(=O)c2ccc(CN(CCN(C)C)C(=O)c3cccnc3)cc2)cc1Nc1nccc(-c2cccnc2)n1`: the Activity came out at 100% in assay [1]; 95% in assay [2]; 78% in [3]; 94% in assay [4]; 85% in assay [5]; 88% in assay [6]. Further, the Activity was determined as 100% in assay [7]; 95% in assay [8]; 100% in [9]; 71% in assay [11]; 96% in assay [12]; 94% in assay [13]. Moreover, the Activity amounted to 80% in [14]; 89% in [15]; 77% in assay [16]; 79% in assay [17]; 97% in [18]; 51% in [19]. Further, the GI50 with EOL1 [10] is less than 1 nM. For the same molecule, in the assay on EOL1 [20], the inhibition in vivo at 50 mg/kg/day amounted to 95.4%.

In general, GI50 refers to the concentration that inhibits growth by half. A low value points to more potent growth inhibition.
